# How the values were obtained:
# [1] = MAD study, safety and tolerability; format: in vivo, human
# Outline: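 MAD cohorts were 6 active and 2 placebo healthy males, dosed once daily for 7 days, confined day −1 to day 8, with follow-up on day 14. Safety was monitored by vital signs, clinical labs, 12-lead ECG, physical exams, and AEs reported by subjects or observed by investigators. AEs were coded with MedDRA 19.1. Counts are given as subjects with AEs, % of the safety population. Placebo subjects were pooled.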
# [2] = Single ascending dose; format: in vivo, human
# Outline: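 After a single oral dose, plasma was sampled predose and at 0.25–72 h, and urine was collected over 0–24 h. Samples were mixed with DMSO and a deuterated internal standard, extracted with methanol, diluted with 0.1% ammonium acetate, and run by UPLC-MS/MS using MRM at m/z 460.1→214.2. Analysis was non-compartmental: t1/2 = 0.693/λz, AUC by linear trapezoidal rule, BLQ values before Cmax set to zero.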
# [3] = cited from earlier work
smiles,measurement,setting,value
Cc1nn(Cc2ccc(Br)cc2)c(C)c1NC(=O)CSc1ccccc1 [KM-819],"Musculoskeletal stiffness, number of subjects (%)","[1]; 200 mg QD 7 days, young, N=6",1 (16.7)
same,"Nausea, number of subjects (%)","[1]; 200 mg QD 7 days, young, N=6",4 (66.7)
same,"Neck pain, number of subjects (%)","[1]; 200 mg QD 7 days, young, N=6",0
same,"Oropharyngeal pain, number of subjects (%)","[1]; 200 mg QD 7 days, young, N=6",1 (16.7)
same,"Subjects with any TEAEs, number of subjects (%)","[1]; 200 mg QD 7 days, young, N=6",5 (83.3)
same,"Vomiting, number of subjects (%)","[1]; 200 mg QD 7 days, young, N=6",4 (66.7)
same,"Abdominal discomfort, number of subjects (%)","[1]; 400 mg QD 7 days, young, N=6",0
same,"Abdominal pain, number of subjects (%)","[1]; 400 mg QD 7 days, young, N=6",0
same,"Anxiety, number of subjects (%)","[1]; 400 mg QD 7 days, young, N=6",0
same,"Back pain, number of subjects (%)","[1]; 400 mg QD 7 days, young, N=6",1 (16.7)
same,"Diarrhea, number of subjects (%)","[1]; 400 mg QD 7 days, young, N=6",0
same,"Dizziness, number of subjects (%)","[1]; 400 mg QD 7 days, young, N=6",0
same,"Epistaxis, number of subjects (%)","[1]; 400 mg QD 7 days, young, N=6",1 (16.7)
same,"Erythema of eyelid, number of subjects (%)","[1]; 400 mg QD 7 days, young, N=6",1 (16.7)
same,"Erythema, number of subjects (%)","[1]; 400 mg QD 7 days, young, N=6",0
same,"Headache, number of subjects (%)","[1]; 400 mg QD 7 days, young, N=6",4 (66.7)
same,"Hyperbilirubinemia, number of subjects (%)","[1]; 400 mg QD 7 days, young, N=6",0
same,"Hyperhidrosis, number of subjects (%)","[1]; 400 mg QD 7 days, young, N=6",1 (16.7)
same,"Hypoesthesia, number of subjects (%)","[1]; 400 mg QD 7 days, young, N=6",0
same,"Insomnia, number of subjects (%)","[1]; 400 mg QD 7 days, young, N=6",0
same,"Muscle hemorrhage, number of subjects (%)","[1]; 400 mg QD 7 days, young, N=6",0
same,"Musculoskeletal stiffness, number of subjects (%)","[1]; 400 mg QD 7 days, young, N=6",1 (16.7)
same,"Nausea, number of subjects (%)","[1]; 400 mg QD 7 days, young, N=6",0
same,"Neck pain, number of subjects (%)","[1]; 400 mg QD 7 days, young, N=6",0
same,"Oropharyngeal pain, number of subjects (%)","[1]; 400 mg QD 7 days, young, N=6",0
same,"Subjects with any TEAEs, number of subjects (%)","[1]; 400 mg QD 7 days, young, N=6",5 (83.3)
same,"Vomiting, number of subjects (%)","[1]; 400 mg QD 7 days, young, N=6",0
same,subjects withdrawn due to AEs,"[1]; MAD, headache",2
same,serious adverse events (SAEs) reported,"[1]; MAD, headache, considered unlikely related to KM-819",1
same,variability (CV%) of AUCinf and Cmax,[2]; SAD,up to 55%
same,dose proportionality of plasma exposure (AUC and Cmax) after a single dose,"[2]; SAD, 10–400 mg",less than dose-proportional increase
same,24-hour recovery in urine (percent of dose),"[2]; SAD, all subjects",less than 1%
same,"AUCinf, geometric mean (CV%)","[2]; single 10 mg, young",594.2 (24.4) ng·h/mL
same,"AUClast, geometric mean (CV%)","[2]; single 10 mg, young",583.4 (24.5) ng·h/mL
same,"CL/F, geometric mean (CV%)","[2]; single 10 mg, young","16,830 (24.4) mL/h"
same,"Cmax, geometric mean (CV%)","[2]; single 10 mg, young",244.1 (31.4) ng/mL
same,"Tmax, median (min–max)","[2]; single 10 mg, young",1.50 (0.50–2.00) h
same,"t1/2, geometric mean (CV%)","[2]; single 10 mg, young",1.786 (28.3) h
same,"tlag, median (min–max)","[2]; single 10 mg, young",0.00 (0.00–0.25) h
same,"AUCinf, geometric mean (CV%)","[2]; single 30 mg, young","1,731 (17.3) ng·h/mL"
same,"AUClast, geometric mean (CV%)","[2]; single 30 mg, young","1,705 (17.1) ng·h/mL"
same,"CL/F, geometric mean (CV%)","[2]; single 30 mg, young","17,340 (17.3) mL/h"
same,"Cmax, geometric mean (CV%)","[2]; single 30 mg, young",503.6 (28.0) ng/mL
same,"Tmax, median (min–max)","[2]; single 30 mg, young",1.00 (0.50–2.00) h
same,"t1/2, geometric mean (CV%)","[2]; single 30 mg, young",4.791 (25.0) h
same,"tlag, median (min–max)","[2]; single 30 mg, young",0.00 (0.00–0.00) h
same,"AUCinf, geometric mean (CV%)","[2]; single 100 mg, young","4,872 (30.8) ng·h/mL"
same,"AUClast, geometric mean (CV%)","[2]; single 100 mg, young","4,306 (31.1) ng·h/mL"
same,"CL/F, geometric mean (CV%)","[2]; single 100 mg, young","20,530 (30.8) mL/h"
same,"Cmax, geometric mean (CV%)","[2]; single 100 mg, young","1,152 (36.7) ng/mL"
same,"Tmax, median (min–max)","[2]; single 100 mg, young",2.00 (1.00–4.00) h
same,"t1/2, geometric mean (CV%)","[2]; single 100 mg, young",9.159 (41.2) h
same,"tlag, median (min–max)","[2]; single 100 mg, young",0.00 (0.00–0.00) h
same,AUC higher in elderly than in young,[2]; single 200 mg,49%
same,"Cmax, elderly compared with young",[2]; single 200 mg,similar
same,t1/2 higher in elderly than in young,[2]; single 200 mg,17%
same,"AUCinf, geometric mean (CV%)","[2]; single 200 mg, elderly","10,970 (9.8) ng·h/mL"
same,"AUClast, geometric mean (CV%)","[2]; single 200 mg, elderly","10,840 (10.3) ng·h/mL"
same,"CL/F, geometric mean (CV%)","[2]; single 200 mg, elderly","18,230 (9.8) mL/h"
same,"Cmax, geometric mean (CV%)","[2]; single 200 mg, elderly","1,766 (26.0) ng/mL"
same,"Tmax, median (min–max)","[2]; single 200 mg, elderly",2.00 (1.0–4.00) h
same,"t1/2, geometric mean (CV%)","[2]; single 200 mg, elderly",10.55 (28.5) h
same,"tlag, median (min–max)","[2]; single 200 mg, elderly",0.00 (0.00–0.00) h
same,"AUCinf, geometric mean (CV%)","[2]; single 200 mg, young","7,338 (51.9) ng·h/mL"
same,"AUClast, geometric mean (CV%)","[2]; single 200 mg, young","7,637 (47.7) ng·h/mL"
same,"CL/F, geometric mean (CV%)","[2]; single 200 mg, young","27,260 (51.9) mL/h"
same,"Cmax, geometric mean (CV%)","[2]; single 200 mg, young","1,879 (55.3) ng/mL"
same,"Tmax, median (min–max)","[2]; single 200 mg, young",2.00 (1.00–4.00) h
same,"t1/2, geometric mean (CV%)","[2]; single 200 mg, young",9.010 (71.6) h
same,"tlag, median (min–max)","[2]; single 200 mg, young",0.00 (0.00–0.25) h
same,"AUCinf, geometric mean (CV%)","[2]; single 400 mg, young","12,640 (36.1) ng·h/mL"
same,"AUClast, geometric mean (CV%)","[2]; single 400 mg, young","12,210 (33.3) ng·h/mL"
same,"CL/F, geometric mean (CV%)","[2]; single 400 mg, young","31,650 (36.1) mL/h"
same,"Cmax, geometric mean (CV%)","[2]; single 400 mg, young","2,767 (43.4) ng/mL"
same,"Tmax, median (min–max)","[2]; single 400 mg, young",4.00 (2.00–4.00) h
same,"t1/2, geometric mean (CV%)","[2]; single 400 mg, young",8.527 (63.2) h
same,"tlag, median (min–max)","[2]; single 400 mg, young",0.00 (0.00–0.00) h
same,no observed adverse effect level (NOAEL),[3]; 4-week rat toxicology study,500 mg/kg/day
same,adverse effects after repeated administration,"[3]; 4 weeks, up to 500 mg/kg/day",did not show adverse effects
